From PubChem BioAssay
Sampled rows, rich in hits. Any-hit rate of the full collection: about 2.2%.
Statin myotox sup: suppression of simvastatin myotoxicity. AID 602340. 330,000 tested, 0.78% active. rescue of ATP level, % at 7.49 µM. C2C12 myotubes + simvastatin, ATP luminescence, 48 h; scaled: DMSO 0, geranylgeraniol control 100;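 active means mean ATP rescue above about 67%, or every replicate alone reaching that limit, limit read from the data, passing the limit was not always enough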;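 further: myotubes were challenged with 10 µM simvastatin during compound exposure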
E-selectin induc: induces E-selectin expression in human endothelial cells; 260,000 tested, 0.37% active; HUVEC E-selectin immunofluorescence imaging; normalized: neutral wells 0, TNF-alpha wells 100; activation, % at 7.58 µM;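 active means mean E-selectin-positive cell signal at least 10% of the positive control, reached in at least 60% of replicates, without over 20% cell loss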
Target sequence (P16581 whole entry, looked up): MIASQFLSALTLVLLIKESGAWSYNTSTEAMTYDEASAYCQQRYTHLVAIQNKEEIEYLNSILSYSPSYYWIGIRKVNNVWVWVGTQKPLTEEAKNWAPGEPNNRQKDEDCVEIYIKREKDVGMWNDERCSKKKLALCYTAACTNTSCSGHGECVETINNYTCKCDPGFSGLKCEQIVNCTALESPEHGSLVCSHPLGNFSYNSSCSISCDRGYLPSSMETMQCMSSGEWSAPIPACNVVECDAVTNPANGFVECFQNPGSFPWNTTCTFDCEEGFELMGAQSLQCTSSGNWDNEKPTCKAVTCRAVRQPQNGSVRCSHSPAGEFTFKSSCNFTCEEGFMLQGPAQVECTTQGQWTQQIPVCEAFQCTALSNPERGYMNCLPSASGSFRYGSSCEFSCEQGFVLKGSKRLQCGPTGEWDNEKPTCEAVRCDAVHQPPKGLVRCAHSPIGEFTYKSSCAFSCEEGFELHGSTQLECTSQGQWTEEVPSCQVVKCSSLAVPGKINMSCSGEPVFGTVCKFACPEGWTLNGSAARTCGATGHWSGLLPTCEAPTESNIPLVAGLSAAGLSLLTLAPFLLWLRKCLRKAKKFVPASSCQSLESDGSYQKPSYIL
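System: HUVEC / Compound: single concentration / Signal: immunofluorescence imaging / Read-out: percent E-selectin-positive cells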
DENV2 CPE rescue: inhibitors of DENV2 cytopathic effect; DENV2-infected cells, cytopathic effect rescue, plate reader; CPE inhibition, % at 9.99 µM; 350,000 tested, 1.7% active; AID 651640; in the data active means CPE inhibition above about 20%, passing the limit was not always enough; tested in BHK-21 cells;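 further: 0% = median of neutral control wells and 100% = median of positive control wells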
The depositor's hits bear a star.

COC(=O)/C=C1\N/C(=N\c2nc(C)cc(C)n2)N(c2ccccc2)C1=O was read as E-selectin induc 1 and DENV2 CPE rescue -3.
`COc1ccccc1NC(=O)CCc1c(C)[nH]c(=O)c(C#N)c1C` gave Statin myotox sup 97*.
Screening CCOC(=O)[C@@H]1[C@H]2COc3cc(OC)ccc3[C@@H]2N2C(=O)N(c3cccc(C)c3)C(=O)[C@]12C returned Statin myotox sup 11, E-selectin induc 0 and DENV2 CPE rescue -15.
`CCn1c(=O)c2cc(C(=O)N3CCN(C)CC3)sc2c2ccccc21` gave Statin myotox sup -9, E-selectin induc 0 and DENV2 CPE rescue inconclusive.
For C[C@H](O)C#Cc1cnc2c(c1)C(=O)N([C@H](C)CO)C[C@H](C)[C@H](CN(C)CC1CC1)O2 the results were Statin myotox sup 3 and E-selectin induc 0.
COCCNC(=O)[C@H]1[C@H](CO)[C@H]2Cn3c(ccc(-c4ccc(OC)cc4)c3=O)[C@@H]1N2C(=O)NC(C)C was read as Statin myotox sup 6, E-selectin induc 0 and DENV2 CPE rescue -5.
For N#C/C(C(=O)N1CCCCC1)=C1/N=C(NC(=O)c2ccc(F)cc2)c2ccccc21 the results were Statin myotox sup 86* and DENV2 CPE rescue -2.
`CC(Sc1ccccn1)C(=O)Nc1ccc2c(c1)OCCO2` (configuration not stated) gave Statin myotox sup 5 and DENV2 CPE rescue 27*.
Screening O=C(Nc1ccc2c(c1)[C@@H]1C[C@H](CC(=O)N3CCOCC3)O[C@@H](CO)[C@@H]1O2)NC1CCCC1 returned Statin myotox sup 0, E-selectin induc 0 and DENV2 CPE rescue 1.
C[C@@H]1CCCCO[C@H](CN(C)Cc2ccc3c(c2)OCO3)[C@@H](C)CN([C@@H](C)CO)C(=O)c2cc(NC(=O)CCC(F)(F)F)ccc2O1 was read as E-selectin induc 0 and DENV2 CPE rescue inconclusive.
CC1C(=O)N(Cc2cn(CCC3OCCO3)nn2)CCS(=O)(=O)N1Cc1ccc(-c2cccc(N(C)C)c2)cc1 (configuration not stated) was read as Statin myotox sup -10, E-selectin induc 1 and DENV2 CPE rescue 21*.
Nc1ccn(CC(=O)N[C@H](CO)Cc2c[nH]c3ccccc23)c(=O)n1 was read as Statin myotox sup 124*, E-selectin induc 0 and DENV2 CPE rescue -8.
CCCN1C[C@H](C)[C@@H](OC)CN(C)C(=O)c2ccc(NC(=O)Nc3c(C)noc3C)cc2OC[C@@H]1C was read as Statin myotox sup -1, E-selectin induc 0 and DENV2 CPE rescue 1.
`CC(C)NC(=O)Nc1ccc2c(c1)C(=O)N([C@@H](C)CO)C[C@@H](C)[C@H](CN(C)C(=O)c1ccccc1)OCCCC[C@@H](C)O2` gave Statin myotox sup 38, E-selectin induc 0 and DENV2 CPE rescue inconclusive.
CS(=O)(=O)N1CCCCN2[C@@H](CO)[C@@H](c3ccc(C4=CCCC4)cc3)[C@@H]2C1 was read as E-selectin induc 0 and DENV2 CPE rescue 29*.
For CCOC(=O)C1(C)NC(c2ccc(N(C)C)cc2)C2C(=O)N(c3ccc(OC)cc3)C(=O)C21 (configuration not stated) the results were Statin myotox sup 115*.
Screening CCc1nc2ccc(C(=O)N3CCCC(C(N)=O)C3)cn2c1N(C=O)CC (configuration not stated) returned Statin myotox sup 5, E-selectin induc 2 and DENV2 CPE rescue 27*.
Screening CN1CCN(c2ccc3c(c2)OC[C@@H](Cc2ccccc2)NS3(=O)=O)CC1 returned E-selectin induc 1 and DENV2 CPE rescue -6.
C[C@@H]1CN([C@H](C)CO)C(=O)CCCn2nncc2CO[C@@H]1CN(C)Cc1ccc(C(=O)O)cc1 was read as E-selectin induc 0 and DENV2 CPE rescue -2.
C[C@@H]1CN([C@H](C)CO)C(=O)c2cccc(NC(=O)NC3CCCCC3)c2O[C@@H]1CN(C)C(=O)Nc1ccc(F)cc1 was read as Statin myotox sup -9, E-selectin induc 0 and DENV2 CPE rescue 1.
For COc1ccc(OC)c(CN2CCN(Cc3ccc(OC)c(OC)c3OC)CC2)c1 the results were Statin myotox sup -2, E-selectin induc 1 and DENV2 CPE rescue 2.
COCCn1c(CCc2ccccc2)n[nH]c1=S was read as E-selectin induc 0 and DENV2 CPE rescue -1.
C[C@@H]1CN([C@@H](C)CO)C(=O)c2cc(C3=CCCC3)cnc2O[C@@H]1CN(C)C(=O)NC1CCCC1 was read as Statin myotox sup 9 and DENV2 CPE rescue -4.
For Cc1cc(C(=O)Nc2cccc3c2O[C@@H](CN(C)C(=O)NC2CCCCC2)[C@H](C)CN([C@@H](C)CO)C3=O)n(C)n1 the results were Statin myotox sup -23, E-selectin induc -7 and DENV2 CPE rescue -4.
Screening S=C(c1ccccc1)N1CCN(c2ccccc2)CC1 returned Statin myotox sup 13, E-selectin induc 0 and DENV2 CPE rescue 8.
`COc1ccc(NC(=O)Nc2ccc3c(c2)C(=O)N([C@@H](C)CO)C[C@@H](C)[C@@H](CN(C)C(=O)Cc2ccccc2)OCCCC[C@H](C)O3)cc1` gave E-selectin induc 0 and DENV2 CPE rescue 14.
`CC(=O)NC1C(=O)N(CCN2CCOCC2)c2ccc(F)cc21` (configuration not stated) gave E-selectin induc 53* and DENV2 CPE rescue 7.
For COC(=O)C[C@H]1CC[C@H]2[C@H](COc3ccc(NC(=O)c4cccc(Cl)c4)cc3C(=O)N2C)O1 the results were Statin myotox sup -14, E-selectin induc 0 and DENV2 CPE rescue inconclusive.
Screening COc1cccc(S(=O)(=O)N(C)C[C@@H]2OCc3ccccc3-c3c(n(C)c4ccccc34)C(=O)N([C@@H](C)CO)C[C@H]2C)c1 returned E-selectin induc 15.
`COc1ccc(NC(=O)N(C)C[C@H]2Oc3ccc(NC(=O)CCCCCC(=O)Nc4ccccc4N)cc3C(=O)N([C@@H](C)CO)C[C@@H]2C)cc1` gave DENV2 CPE rescue 5.
For C[C@H]1CN([C@@H](C)CO)S(=O)(=O)c2ccc(C3=CCCC3)cc2O[C@H]1CN(C)CC1CCOCC1 the results were Statin myotox sup 4, E-selectin induc 0 and DENV2 CPE rescue 2.
C[C@H]1CN([C@@H](C)CO)C(=O)c2cccc(NC(=O)Nc3ccc(F)cc3)c2O[C@H]1CN(C)Cc1ccncc1 was read as Statin myotox sup 15, E-selectin induc 58* and DENV2 CPE rescue -3.
O=C(c1cc(C2CC2)on1)N1CCCC(N2CCN(c3cccc(C(F)(F)F)c3)CC2)C1 (configuration not stated) was read as Statin myotox sup 2, E-selectin induc 0 and DENV2 CPE rescue 30*.
Screening N#Cc1cccc(-c2ccc3c(c2)[C@H]2[C@H](CCN2Cc2ccncc2)[C@H](CO)N3)c1 returned Statin myotox sup 10, E-selectin induc 0 and DENV2 CPE rescue 50*.
For O=C(C[C@H]1C=C[C@@H](NC(=O)c2ccc(F)cc2)[C@H](CO)O1)NCCc1ccncc1 the results were Statin myotox sup -5, E-selectin induc 0 and DENV2 CPE rescue -2.
